Bioassay records deposited in PubChem BioAssay by several laboratories.
MPTP inh: permeability transition pore inhibition; AID 602449; 360,000 compounds, 1.4% hits; isolated mouse mitochondria, Ca2+ swelling absorbance, 30 min; inhibition, % at 10 µM;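 active = inhibition of 50% or more, scaled per plate between neutral and stimulator controls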;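 also: 0% = DMSO wells given calcium and 100% = 1 mM EGTA wells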
aDG glyco up: alpha-DG glycosylation activation. Pro5-aDG cells, alpha-DG glycosylation AlphaScreen (IIH6); 0% Pro5, 100% B10-LARGE cell signal. 360,000 compounds, 0.22% hits. activation, % at 10 µM;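 active = activation of at least 8% versus controls, or a plate z-score of at least 8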;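 also: Pro5 are CHO cells carrying HIG-tagged alpha-DG that lacks glycosylation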
proCasp3 act: activates human procaspase-3; recombinant procaspase-3 D3A, Ac-DEVD-pNA absorbance 405 nm; activation, % at 8.5 µM; 330,000 compounds, 0.11% hits;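 active = activation above the mean of all tested compounds plus 3 SD, cut at about 21% in these data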;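 also: 0% = DMSO alone and 100% = DMSO wells spiked with extra 5 µM PC-3 D3A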
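Assay system: Procaspase-3 D3A mutant, all three cleavage aspartates alanine. Buffer or medium: Zinc-free HEPES saline buffer with Triton X-100. Times: 1 h compound preincubation, 2 h substrate hydrolysis at 25 °C. Measured by: 405 nm absorbance of p-nitroaniline, reads at 0 and 120 min. Read-out basis: percent activation relative to control range. Replicates: singlicate.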
proCasp7 act: counter-screen: procaspase-7 (human) activation | recombinant procaspase-7, Ac-DEVD-pNA absorbance 405 nm; D23A/D198A/D206A triple mutant, cannot self-cleave; scale: DMSO 0, 5 µM enzyme 100 | activation, % at 8.5 µM | 330,000 compounds, 0.093% hits;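 active = percent activation above the screen-wide mean plus 3 SD, cut at about 25% in these data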
Target sequence (P55210 whole entry D23A/D198A/D206A): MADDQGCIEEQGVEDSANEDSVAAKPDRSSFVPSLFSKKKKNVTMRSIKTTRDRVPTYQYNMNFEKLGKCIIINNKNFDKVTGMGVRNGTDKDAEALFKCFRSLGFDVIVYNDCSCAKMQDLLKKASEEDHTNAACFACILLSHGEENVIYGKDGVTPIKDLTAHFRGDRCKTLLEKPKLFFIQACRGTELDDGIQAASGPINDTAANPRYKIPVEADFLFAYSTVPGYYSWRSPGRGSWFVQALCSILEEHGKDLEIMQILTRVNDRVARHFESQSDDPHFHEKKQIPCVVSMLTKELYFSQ
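buffer or medium = Zinc-free HEPES/NaCl buffer, pH 7.4 | material = Procaspase-7 triple mutant (PC-7 D3A) | input = 2 µM procaspase-7 mutant as dispensed | signal = Epi-absorbance of released pNA at 405 nm, two timepoints | timing = 1 h preincubation, 2 h reaction | replicates = singlicate compound testing | evaluation = % activation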
NR3A LBD binder: modulates the human NR3A ligand-binding domain | NR3A LBD differential scanning fluorimetry, Tm shift; 0% = protein alone, 100% = glycine-bound protein | Tm shift relative to glycine control, % at 25 µM | 340,000 compounds, 2.5% hits | AID 1259313;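 active = melting temperature shift of at least 10% of the positive control shift, at one fixed dose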
An asterisk follows results filed as active; x = no result given. Sampled rows, rich in hits. Any-hit rate of the full collection: about 3.7%.

SMILES	MPTP inh	aDG glyco up	proCasp3 act	proCasp7 act	NR3A LBD binder
O=C(O)c1cccc(-n2sc3ccccc3c2=O)c1	-1.8	0.1	-28.0	-26.2	22.8*
O=C(NCC1CCN(Cc2ccc(F)cc2)CC1)Nc1cc(F)ccc1F	5.1	0.3	-2.5	-7.5	10.0*
COc1cc(/C=C(\CCC(=O)O)c2nc3ccccc3s2)ccc1OCC(=O)Nc1c(Cl)cccc1Cl	-2.1	-0.1	7.7	4.0	4.9
c1ccc(-c2nc3ccccn3c2-c2ccccc2)cc1	2.5	0.3	-12.4	1.9	-0.8
COc1ccc(Nc2nc(-c3ccccc3)c(C(=O)Nc3cccnc3)s2)cc1	1.8	0.3	5.1	-6.5	18.8*
Cc1ccc(-c2noc(CCC(=O)N3CCN(c4cc(C)ccc4C)CC3)n2)cc1	1.7	-0.4	-4.4	6.9	3.1
CC(C)(C)c1cc(C(=O)N/N=C/c2cc3c(cc2Br)OCO3)n[nH]1	5.9	-0.1	3.0	1.1	-9.7
CCOC(=O)c1[nH]c(C)c(CN(CCc2ccc(OC)c(OC)c2)C(=O)CCCC(=O)O)c1C	-0.4	-0.5	-8.4	0.1	14.6*
CC1(C)CC(=O)C=C(c2cccs2)C1	-0.5	-0.1	-0.5	-1.7	0.2
Cc1cc(NCCN2CCOCC2)n2ncc(-c3ccccc3)c2n1	-3.1	-0.1	-4.6	-4.1	12.8*
COc1cc(NC(=O)CN2CCN(c3ccccc3)CC2)c(C)cc1[N+](=O)[O-]	4.1	0.1	-9.6	4.7	-1.3
CCCc1[nH]nc2c1C(c1ccncc1)C(C#N)=C(N)O2 (configuration not stated)	2.0	-0.2	-11.5	-9.1	13.6*
COc1ccccc1C(=O)Nc1ccnn1C1CCN(C/C=C/c2ccccc2)CC1	-0.8	0.7	-3.2	-2.5	12.6*
COc1ccc2cc3cc(C(=O)Nc4cc(OC)c(OC)c(OC)c4)oc3nc2c1	-0.4	-0.4	-3.6	3.5	0.2
C=CCOCCn1[nH]c2ccccc2c1=O	-1.8	0.1	4.8	-2.1	0.3
Cc1cc(NC(=O)/C=C/c2cccc(F)c2)n(-c2nc3ccccc3[nH]2)n1	2.5	-0.3	8.1	-2.6	4.8
O=C(CSc1ccc(Cl)cc1)Nc1ccc(NC(=O)c2ccco2)cc1	-0.5	-0.1	-0.9	3.9	21.0*
CCN(CC)CCNc1cc(C)c(C#N)c2nc3ccccc3n12	-0.9	-0.1	-5.2	1.6	0.1
N#C/C(=N/Nc1ccc([N+](=O)[O-])cc1)C(=N)N1CCCCC1	4.1	-0.6	x	x	0.3
O=[N+]([O-])c1cccc2ccc(/C=C/c3ccc(F)cc3)nc12	1.7	-0.2	-3.5	-1.7	24.4*
CC(C)(C)OC(=O)N(CCc1ccccc1)Cc1cccc(OCc2cccc(NC(=O)c3ccccc3)c2)c1	0.0	0.0	x	x	1.2
C=CCN1C(=O)[C@@H]2Cc3c([nH]c4ccccc34)C(c3ccc(O)cc3)N2C1=S (some centres not stated)	1.0	0.1	-6.3	-9.5	21.2*
COc1ccccc1NS(=O)(=O)c1cc([N+](=O)[O-])ccc1N/N=C/c1c[nH]c2ccccc12	2.7	0.0	-82.0	0.2	22.8*
COc1ccc(Cl)cc1NC(=O)COC(=O)Cc1cc(OC)c(OC)c(OC)c1	-0.1	-0.2	-3.6	1.6	16.9*
O=C(N1CCCCC1)C12CC3CC(C1)CC(C(=O)N1CCCCC1)(C3)C2	5.1	0.0	-0.1	17.9	21.1*
SMILES	MPTP inh	aDG glyco up	proCasp3 act	proCasp7 act	NR3A LBD binder
CC(C)(C)N(NC(=O)Nc1ccc(F)cc1)C(=O)c1ccccc1	-0.7	-0.1	8.0	14.5	-1.1
Cc1ccc(C(=O)C2=C(O)C(=O)N(c3ncccn3)C2c2ccc(Cl)cc2)o1 (configuration not stated)	7.5	0.1	-24.0	-30.3	12.8*
COc1ccc(CCC(=O)OCC(=O)c2cccc(OC)c2)cc1	2.2	0.1	-4.5	-8.8	-1.6
COc1ccccc1NS(=O)(=O)c1ccc(N/N=C/c2ccccc2OCC(=O)O)c([N+](=O)[O-])c1	5.2	0.0	-3.1	2.5	3.7
Cc1cc(NC(=O)/C=C/c2cccc(Cl)c2)n(-c2nc3ccccc3[nH]2)n1	3.3	-0.1	-5.8	-2.8	10.7*
Nc1nc(SCC(=O)Nc2ccc(OC(F)(F)F)cc2)[nH]c(=O)c1NC(=O)c1ccc(Br)o1	0.9	0.0	3.3	4.0	16.8*
O=C1CC=Nc2ccc([N+](=O)[O-])cc21	-0.9	-0.3	x	x	x
